# Data published in ChEMBL document CHEMBL1121813, “Dihydrochalcone sweeteners. A study of the atypical temporal phenomena” (1981).
# Experiments:
# Assay type in all cases: functional
# [1] = species on record: Homo sapiens; experiment: Sour character at a concentration of 251 ppm (mean value)
# Method in brief: (§1)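 Trained human sensory panel (Swartz method) tasted dilute aqueous solutions of the compounds, which had to be ≥95 weight percent pure and free of mutagenicity and toxicity. Taste character is reported as the mean value with 2S_m limits. Data deviating excessively at the 95% confidence level were rejected by the t-value method.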
# [2] = species on record: Homo sapiens; experiment: Number of taste judgments per compound
# [3] = species on record: Homo sapiens; experiment: Percentage of judgments reporting an aftertaste at a concentration of 251 ppm and character thereof
# Method in brief: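 Trained human sensory panel; compounds tasted in aqueous solution. Before panel work, compounds had to be ≥95 weight percent pure (HPLC, proton titration, Karl Fischer) and free of mutagenicity (five Salmonella typhimurium strains, ± microsomal activation) and single oral dose mouse toxicity. Value is the percentage of judgments reporting an aftertaste, with its character recorded as sweet, bitter or bitter-sweet.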
# [4] = species on record: Homo sapiens; experiment: Other taste character at a concentration of 251 ppm (mean value); method in brief: as §1
# [5] = species on record: Homo sapiens; experiment: Experimentally determined perceived intensity of compound at a concentration of 251 ppm (mean value)
# Method in brief: (§2)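 Trained human sensory panel of judges tasted aqueous solutions of the compound. Samples had to be ≥95 weight % pure (HPLC, proton titration, Karl Fischer), non-mutagenic in five Salmonella typhimurium strains with and without microsomal activation, and non-toxic in a single-oral-dose mouse test. Perceived intensity (Ip) was read from time–intensity curves at 4- or 6-s intervals and averaged. Outliers at the 95% level were rejected by t-value. Values reported as mean (2Sm).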
# [6] = species on record: Homo sapiens; experiment: Sweet character at a concentration of 251 ppm (mean value); method in brief: as §1
# [7] = species on record: Homo sapiens; experiment: Sweet / Bitter character at a concentration of 251 ppm (mean value); […]
# [8] = species on record: Homo sapiens; experiment: Salty character at a concentration of 251 ppm (mean value); method in brief: as §1
# [9] = species on record: Homo sapiens; experiment: Intensity calculated on a molar basis relative to a 0.25 M sucrose solution at a concentration of 251 ppm (mean value)
# Method in brief: (§3)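 Trained human judges tasted aqueous solutions of the test compound; compounds were first required to be ≥95 weight percent pure and free of mutagenicity (five Salmonella typhimurium strains, ± microsomal activation) and of single oral dose mouse toxicity. Molar intensity I_m = perceived intensity × (0.25 M sucrose / compound molar concentration). The mean is reported with 2S_m limits; outliers were rejected at 95% confidence by t-value.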
# [10] = species on record: Homo sapiens; experiment: Intensity calculated on a weight basis relative to an 85500 ppm sucrose solution at a concentration of 251 ppm (mean value)
# Method in brief: (§4)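 Trained human panel tasted aqueous solutions of purity-checked (≥95 weight percent) compounds cleared for mutagenicity and mouse oral toxicity. Weight-basis intensity I_w = perceived intensity × (85500 ppm sucrose / compound concentration in ppm). The mean is reported with 2S_m limits; data deviating excessively at 95% confidence were rejected by the t-value method.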
# [11] = species on record: Homo sapiens; experiment: Bitter character at a concentration of 251 ppm (mean value)
# Method in brief: (§5)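 Trained human panel tasted aqueous solutions. Each judge reported whether there was an aftertaste and its character (sweet, bitter or bitter-sweet). The value is the percentage of judgments reporting a bitter aftertaste.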
# [12] = species on record: Homo sapiens; experiment: Intensity calculated on a weight basis relative to an 85500 ppm sucrose solution at a concentration of 33.4 ppm (mean value); method in brief: as §4
# [13] = species on record: Homo sapiens; experiment: Bitter character at a concentration of 33.4 ppm (mean value); method in brief: as §5
# [14] = species on record: Homo sapiens; experiment: Intensity calculated on a molar basis relative to a 0.25 M sucrose solution at a concentration of 33.4 ppm (mean value); method in brief: as §3
# [15] = species on record: Homo sapiens; experiment: Salty character at a concentration of 33.4 ppm (mean value)
# [16] = species on record: Homo sapiens; experiment: Sour character at a concentration of 33.4 ppm (mean value)
# [17] = species on record: Homo sapiens; experiment: Experimentally determined perceived intensity of compound at a concentration of 33.4 ppm (mean value); method in brief: as §2
# [18] = species on record: Homo sapiens; experiment: Sweet character at a concentration of 33.4 ppm (mean value)
# [19] = species on record: Homo sapiens; experiment: Other taste character at a concentration of 33.4 ppm (mean value); method in brief: as §1
# [20] = species on record: Homo sapiens; experiment: Percentage of judgments reporting an aftertaste at a concentration of 33.4 ppm and character thereof
# [21] = species on record: Homo sapiens; experiment: Sweet / Bitter character at a concentration of 33.4 ppm (mean value); 66/34
# [22] = species on record: Homo sapiens; experiment: Sweet / Bitter character at a concentration of 252 ppm (mean value)
# [23] = species on record: Homo sapiens; experiment: Other taste character at a concentration of 252 ppm (mean value); method in brief: as §1
# [24] = species on record: Homo sapiens; experiment: Intensity calculated on a weight basis relative to an 85500 ppm sucrose solution at a concentration of 252 ppm (mean value); method in brief: as §4
# [25] = species on record: Homo sapiens; experiment: Salty character at a concentration of 252 ppm (mean value); method in brief: as §1
# [26] = species on record: Homo sapiens; experiment: Bitter character at a concentration of 252 ppm (mean value); method in brief: as §5
# [27] = species on record: Homo sapiens; experiment: Sour character at a concentration of 252 ppm (mean value); method in brief: as §1
# [28] = species on record: Homo sapiens; experiment: Percentage of judgments reporting an aftertaste at a concentration of 252 ppm and character thereof; Bitter
# Method in brief: (§6)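 Trained judges tasted aqueous solutions of the compounds, which had to be ≥95 weight percent pure and to have passed mutagenicity and single oral dose toxicity screening. The value is the percentage of panel judgments reporting an aftertaste. Where given, its character is recorded as sweet, bitter or bitter-sweet.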
# [29] = species on record: Homo sapiens; experiment: Intensity calculated on a molar basis relative to a 0.25 M sucrose solution at a concentration of 252 ppm (mean value); method in brief: as §3
# [30] = species on record: Homo sapiens; experiment: Experimentally determined perceived intensity of compound at a concentration of 252 ppm (mean value); method in brief: as §2
# [31] = species on record: Homo sapiens; experiment: Sweet character at a concentration of 252 ppm (mean value); method in brief: as §1
# [32] = species on record: Homo sapiens; experiment: Sweet / Bitter character at a concentration of 251 ppm (mean value)
# [33] = species on record: Homo sapiens; experiment: Percentage of judgments reporting an aftertaste at a concentration of 251 ppm and character thereof; Bitter; method in brief: as §6
# [34] = species on record: Homo sapiens; experiment: Intensity calculated on a molar basis relative to a 0.25 M sucrose solution at a concentration of 497 ppm (mean value); method in brief: as §3
# [35] = species on record: Homo sapiens; experiment: Sweet / Bitter character at a concentration of 497 ppm (mean value); 0/100
# [36] = species on record: Homo sapiens; experiment: Bitter character at a concentration of 497 ppm (mean value); method in brief: as §5
# [37] = species on record: Homo sapiens; experiment: Percentage of judgments reporting an aftertaste at a concentration of 497 ppm and character thereof
# [38] = species on record: Homo sapiens; experiment: Sweet character at a concentration of 497 ppm (mean value)
# [39] = species on record: Homo sapiens; experiment: Intensity calculated on a weight basis relative to an 85500 ppm sucrose solution at a concentration of 497 ppm (mean value); method in brief: as §4
# [40] = species on record: Homo sapiens; experiment: Experimentally determined perceived intensity of compound at a concentration of 497 ppm (mean value); method in brief: as §2
# [41] = species on record: Homo sapiens; experiment: Sour character at a concentration of 497 ppm (mean value)
# [42] = species on record: Homo sapiens; experiment: Salty character at a concentration of 497 ppm (mean value)
# [43] = species on record: Homo sapiens; experiment: Other taste character at a concentration of 497 ppm (mean value); method in brief: as §1
structure (smiles),measurement,setting,value
COc1ccc(CCC(=O)c2c(O)cc(OCCCP(=O)([O-])O)cc2O)cc1O.[K+],Taste character,[1],0
same,Judgments,[2],12
same,Judgments,[3],100
same,Taste character,[4],13
same,IP,[5],0.83
same,Taste character,[6],80
same,Taste character,[7],92
same,Taste character,[8],0
same,IM,[9],380
same,IW,[10],280
same,Taste character,[11],7
COc1ccc(C2CC(=O)c3c(O)cccc3O2)cc1O (stereo not given),IW,[12],1700
same,Taste character,[13],32
same,IM,[14],1400
same,Judgments,[2],8
same,Taste character,[15],0
same,Taste character,[16],6
same,IP,[17],0.68
same,Taste character,[18],62
same,Taste character,[19],0
same,Judgments,[20],42
same,Taste character,[21],66
O=C(O)CCc1cccc(O)c1,Taste character,[22],0
same,Taste character,[23],0
same,IW,[24],160
same,Judgments,[2],8
same,Taste character,[25],0
same,Taste character,[26],4
same,Taste character,[27],96
same,Judgments,[28],38
same,IM,[29],80
same,IP,[30],0.46
same,Taste character,[31],0
COc1ccc(C2CC(=O)c3c(O)cc(OCC(=O)[O-])cc3O2)cc1O.[Na+] (stereo not given),Taste character,[1],0
same,Judgments,[2],12
same,Taste character,[4],7
same,Taste character,[32],16
same,IP,[5],0.79
same,Judgments,[33],100
same,Taste character,[6],15
same,Taste character,[8],0
same,IM,[9],300
same,IW,[10],270
same,Taste character,[11],78
O=C([O-])COc1cc(O)c(C(=O)CCc2ccc3c(c2)OCO3)c(O)c1.[Na+],Judgments,[2],12
same,IM,[34],160
same,Taste character,[35],0
same,Taste character,[36],79
same,Judgments,[37],100
same,Taste character,[38],0
same,IW,[39],140
same,IP,[40],0.83
same,Taste character,[41],0
same,Taste character,[42],0
same,Taste character,[43],21
